ChEMBL document CHEMBL1140339, “Spiro and dispiro-1,2,4-trioxolanes as antimalarial peroxides: charting a workable structure-activity relationship using simple prototypes” (J Med Chem, 2005)
≈ marks a conversion by molar mass, not a printed value.

How the values were obtained:
Mus musculus [1] = assay: Antimalarial activity (10 mg/kg, peroral) given 1 day post infection of mice (Mus musculus) with Plasmodium berghei is its ability to reduce parasitaemia on day 3 post infection; assay type: functional
Outline: (§1)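 P. berghei-infected MORO mice, groups of three, treated 1 day postinfection with a single dose (100 or 10 mg/kg, po or sc) dissolved or suspended in 3% ethanol/7% Tween-80. Activity is percent reduction in parasitemia on day 3 postinfection versus untreated controls. Survival time is compared with an untreated control group. Individual measurements generally differed by less than 10%.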

Mus musculus [2] = assay: Antimalarial activity (10 mg/kg, subcutaneously) given 1 day post infection of mice (Mus musculus) with Plasmodium berghei is its ability to reduce parasitemia on day 3 post infection; assay type: functional; outline: as §1
Mus musculus [3] = assay: Antimalarial activity (100 mg/kg, peroral) given 1 day post infection of mice (Mus musculus) with Plasmodium berghei is its ability to reduce parasitaemia on day 3 post infection; assay type: functional; outline: as §1
Mus musculus [4] = assay: Antimalarial activity (100 mg/kg, subcutaneously) given 1 day post infection of mice (Mus musculus) with Plasmodium berghei is its ability to reduce parasitemia on day 3 post infection; assay type: functional; outline: as §1
Mus musculus [5] = assay: Effective dose required to reduce the parasitemia in mice when compound administered with Tween-80 after 3 day postinfection; assay type: functional
Mus musculus [6] = assay: Effective dose required to reduce the parasitemia in mice when compound administered with SSV after 3 day postinfection; assay type: functional
Mus musculus [7] = organism: Mus musculus; assay: Effective dose required to reduce the parasitemia in mice by suppressive test after 4 day postinfection; assay type: functional
Outline: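 Peters 4-day suppressive test in P. berghei-infected mice with multiple daily oral doses. ED50/ED90 are given in (mg/kg)/day.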

Mus musculus [8] = assay: Survival of mice to 30-day postinfection with Plasmodium berghei upon 100 mg/kg peroral dose was determined; assay type: functional; settings: route oral; outline: as §1
Mus musculus [9] = assay: Survival of mice to 30-day postinfection with Plasmodium berghei upon 100 mg/kg upon subcutaneous dose was determined; assay type: functional; outline: as §1
[10] = Oral bioavailability (dose 50 mg/kg); settings: rat, in vivo
[11] = Plasma clearance after intravenous administration of 10 mg/kg; settings: rat
[12] = Volume distribution after intravenous administration of 10 mg/kg; settings: rat, in vivo
[13] = Plasma half life period after intravenous administration ( 10 mg/kg ); settings: rat
Mus musculus [14] = assay: Survival of mice to 30-day postinfection with Plasmodium berghei upon 10 mg/kg upon peroral dose was determined; assay type: functional; settings: route oral; outline: as §1
Plasmodium falciparum [15] = assay: In vitro inhibition of chloroquine-resistant Plasmodium falciparum K1; assay type: functional, organism-based
Plasmodium falciparum [16] = assay: In vitro inhibition of chloroquine-sensitive Plasmodium falciparum NF54; assay type: functional, organism-based
Mus musculus [17] = assay: Survival of mice to 30-day postinfection with Plasmodium berghei upon 10 mg/kg peroral dose was determined; assay type: functional; settings: route oral; outline: as §1
Mus musculus [18] = assay: Survival of mice to 30-day postinfection with Plasmodium berghei upon 10 mg/kg upon subcutaneous dose was determined; assay type: functional; outline: as §1
Plasmodium falciparum [19] = assay: Anti-parasitic effect against Plasmodium berghei in mice (Mus musculus) after 4 days at 100 mg/kg/day (T/A Tween 80) peroral dose in Peters suppressive assay; assay type: functional, organism-based; set-up: route oral
Plasmodium falciparum [20] = assay: Antiparasitic effect against Plasmodium berghei infected mice (Mus musculus) after 100 mg/kg peroral (SSV) dose after 3 days; assay type: functional; settings: route oral
Plasmodium falciparum [21] = assay: Antiparasitic effect against Plasmodium berghei infected mice (Mus musculus) after 100 mg/kg peroral (T/A Tween-80) dose after 3 days; assay type: functional, organism-based; set-up: dose 100 mg/kg, route oral; outline: as §1
[22] = Plasma half life period after intravenous administration ( 30 mg/kg ); assay type: ADME, organism-based, Mus musculus; set-up: dose 30 mg/kg, route intravenous
Outline: (§2)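 Conscious, free-moving rats (n = 3 per group) were jugular- and carotid-cannulated the day before dosing under isoflurane, then fasted overnight. The iv dose was a 5 min jugular infusion in aqueous 0.1 M Captisol (10, 20 or 30 mg/kg). The oral dose was given by gavage as a suspension in 0.5% CMC/0.4% polysorbate 80/0.5% benzyl alcohol/0.9% NaCl (30, 50 or 80 mg/kg). Carotid blood was sampled over 7 h and plasma was obtained by centrifugation.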

[23] = Bioavailability obtained after oral administration of 80 mg/kg; assay type: ADME, organism-based, Mus musculus; settings: in vivo; outline: as §2
[24] = Plasma clearance after intravenous administration of 30 mg/kg; assay type: ADME, organism-based, Mus musculus; set-up: dose 30 mg/kg, route intravenous; outline: as §2
[25] = Volume distribution after intravenous administration of 30 mg/kg; assay type: ADME, organism-based, Mus musculus; set-up: dose 30 mg/kg, route intravenous; settings: in vivo; outline: as §2

Compound | Reduction (Mus musculus [1]) | Reduction (Mus musculus [2]) | IC50 (Plasmodium falciparum [15]) | IC50 (Plasmodium falciparum [16]) | Survival (Mus musculus [17]) | Survival (Mus musculus [18]) | other results
CO[C@H]1O[C@@H]2O[C@@]3(C)CC[C@H]4[C@H](C)CC[C@@H]([C@H]1C)[C@@]24OO3 | 98% | 99.78% | – | – | – | – | Reduction (Mus musculus [3]): 99.95%; Reduction (Mus musculus [4]): >99.99%; ED50 (Mus musculus [5]): 2 (mg/kg)/day; ED90 (Mus musculus [5]): 4.3 (mg/kg)/day; ED50 (Mus musculus [6]): 2.7 (mg/kg)/day; ED90 (Mus musculus [6]): 6.2 (mg/kg)/day; ED50 (Mus musculus [7]): 3.1 (mg/kg)/day; Survival (Mus musculus [8]): 14.7 days; Survival (Mus musculus [9]): 14.7 days; bioavailability [10]: 1.4%; clearance [11]: 114 mL/min/kg; Vd [12]: 8 L/kg; half-life [13]: 0.867 h
C1CCC2(CC1)OOC1(O2)C2CC3CC(C2)CC1C3 (stereo not given) | 94% | >99.99% | – | – | – | – | Reduction (Mus musculus [3]): >99.99%; Reduction (Mus musculus [4]): >99.99%; Survival (Mus musculus [8]): 14.3 days; Survival (Mus musculus [14]): 7.2 days; Survival (Mus musculus [9]): 28 days
CC1(C)CCC2(CC1)OOC1(O2)C2CC3CC(C2)CC1C3 (stereo not given) | 80% | – | 2.3 ng/mL (≈ 7.87 nM) | 3.5 ng/mL (≈ 12 nM) | 6.7 days | 11.7 days | –
C[C@H]1[C@H](OC(=O)CCC(=O)O)O[C@@H]2O[C@@]3(C)CC[C@H]4[C@H](C)CC[C@@H]1[C@@]24OO3 [ARTESUNATE] | 65% | 65% | – | – | 6.8 days | 6.8 days | ED50 (Mus musculus [5]): 5 (mg/kg)/day; ED90 (Mus musculus [5]): 13 (mg/kg)/day; ED50 (Mus musculus [6]): 5.9 (mg/kg)/day; ED90 (Mus musculus [6]): 21 (mg/kg)/day; ED50 (Mus musculus [7]): 2.4 (mg/kg)/day; ED90 (Mus musculus [7]): 13 (mg/kg)/day
Fc1ccc(C2(c3ccc(F)cc3)OOC3(CCC(c4ccccc4)CC3)O2)cc1 (stereo not given) | 0% | 0% | – | – | 5.3 days | 5.7 days | –
CCOC(=O)N1CCC2(CC1)OOC1(O2)C2CC3CC(C2)CC1C3 (stereo not given) | 99.5% | 99.9% | 0.29 ng/mL (≈ 0.859 nM) | 0.57 ng/mL (≈ 1.69 nM) | 7.7 days | 8.9 days | ED90 (Mus musculus [5]): 5.5 (mg/kg)/day; ED90 (Mus musculus [7]): 2 (mg/kg)/day; bioavailability [10]: 1.5%; clearance [11]: 47 mL/min/kg; Vd [12]: 23 L/kg; half-life [13]: 5.73 h
CC1(C)CC(C)(C)CC2(C1)OOC1(O2)C2CC3CC(C2)CC1C3 (stereo not given) | 88% | 99.9% | 3.1 ng/mL (≈ 9.67 nM) | 5 ng/mL (≈ 15.6 nM) | 7 days | 97 days | –
c1ccc(C2(c3ccccc3)CCC3(CC2)OOC2(O3)C3CC4CC(C3)CC2C4)cc1 (stereo not given) | 0% | 0% | 42 ng/mL (≈ 101 nM) | 60 ng/mL (≈ 144 nM) | 5.3 days | 5.7 days | –
c1ccc(C2(c3ccccc3)OOC3(O2)C2CC4CC(C2)CC3C4)cc1 (stereo not given) | 68% | 92% | 2.3 ng/mL (≈ 6.6 nM) | 2.6 ng/mL (≈ 7.46 nM) | 6 days | 7 days | –
CC1(C)COC2(CCC3(CC2)OOC2(CC(C)(C)CC(C)(C)C2)O3)OC1 | 0% | 0% | – | – | 5.7 days | 5.7 days | –
C1CCC2(CC1)OCC1(O2)C2CC3CC(C2)CC1C3 (stereo not given) | – | – | > 1000 ng/mL | > 1000 ng/mL | – | – | Reduction (Mus musculus [3]): 0%; Reduction (Mus musculus [4]): 0%; Survival (Mus musculus [8]): 5.8 days; Survival (Mus musculus [9]): 5.6 days
CC1(C)COC2(CCC3(CC2)OOC2(O3)C3CC4CC(C3)CC2C4)OC1 (stereo not given) | – | >99.99% | – | – | 11.4 days | 18 days | EC50 (Plasmodium falciparum [19]): 1.8 (mg/kg)/day; EC90 (Plasmodium falciparum [20]): 6.2 (mg/kg)/day; EC50 (Plasmodium falciparum [21]): 1.5 (mg/kg)/day; half-life [22]: 2.58 h; bioavailability [23]: 0.73%; clearance [24]: 83 mL/min/kg; Vd [25]: 18 L/kg
OC1CCC2(CC1)OOC1(O2)C2CC3CC(C2)CC1C3 (stereo not given) | 79% | 91% | – | – | 6.7 days | 8.7 days | –
C1CC2(CCO1)OOC1(O2)C2CC3CC(C2)CC1C3 (stereo not given) | 35% | 99.6% | – | – | 6 days | – | Survival (Mus musculus [9]): 7.7 days
CC(C)C1CCC2(CC1)OOC1(O2)C2CC3CC(C2)CC1C3 (stereo not given) | 99% | 9.89% | 1.4 ng/mL (≈ 4.57 nM) | 2 ng/mL (≈ 6.53 nM) | 7.3 days | 9 days | –
